Key:
[1] = target: Sodium-dependent serotonin transporter (Homo sapiens, UniProt P31645); assay: Displacement of [3H]citalopram from human cloned SERT expressed in HEK293 cells; format: cell-based
Method in brief: (§1)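 Each compound was first tested at 100 nM against tritiated radioligand binding. A Ki was determined only where that concentration inhibited at least 50% of specific binding (IC50 <100 nM).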

[2] = target: T1, Sodium-dependent dopamine transporter (Homo sapiens, UniProt Q01959); assay: Displacement of [3H]GBR12935 from human cloned DAT expressed in HEK293 cells
T1 sequence (Q01959 whole entry): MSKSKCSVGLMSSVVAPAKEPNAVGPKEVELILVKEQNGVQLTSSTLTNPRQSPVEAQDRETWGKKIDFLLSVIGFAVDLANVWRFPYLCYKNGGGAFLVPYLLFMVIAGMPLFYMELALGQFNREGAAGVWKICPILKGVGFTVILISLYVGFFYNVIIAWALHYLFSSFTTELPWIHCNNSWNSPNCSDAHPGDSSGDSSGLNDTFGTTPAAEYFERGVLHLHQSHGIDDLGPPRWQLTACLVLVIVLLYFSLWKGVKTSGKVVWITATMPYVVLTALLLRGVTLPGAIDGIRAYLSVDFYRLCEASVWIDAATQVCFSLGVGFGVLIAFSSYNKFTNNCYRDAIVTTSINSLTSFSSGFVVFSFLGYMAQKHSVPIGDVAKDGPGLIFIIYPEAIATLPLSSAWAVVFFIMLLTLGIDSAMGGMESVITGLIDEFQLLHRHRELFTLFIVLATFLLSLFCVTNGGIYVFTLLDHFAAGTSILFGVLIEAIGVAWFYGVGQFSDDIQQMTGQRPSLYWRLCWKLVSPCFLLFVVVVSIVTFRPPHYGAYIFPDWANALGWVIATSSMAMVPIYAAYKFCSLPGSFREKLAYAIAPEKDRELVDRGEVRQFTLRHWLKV

[3] = target: Sodium-dependent noradrenaline transporter (Homo sapiens, UniProt P23975); assay: Displacement of [3H]nisoxetine from human cloned NET expressed in HEK293 cells; format: cell-based; method in brief: as §1
Sodium-dependent noradrenaline transporter, sequence (P23975 whole entry): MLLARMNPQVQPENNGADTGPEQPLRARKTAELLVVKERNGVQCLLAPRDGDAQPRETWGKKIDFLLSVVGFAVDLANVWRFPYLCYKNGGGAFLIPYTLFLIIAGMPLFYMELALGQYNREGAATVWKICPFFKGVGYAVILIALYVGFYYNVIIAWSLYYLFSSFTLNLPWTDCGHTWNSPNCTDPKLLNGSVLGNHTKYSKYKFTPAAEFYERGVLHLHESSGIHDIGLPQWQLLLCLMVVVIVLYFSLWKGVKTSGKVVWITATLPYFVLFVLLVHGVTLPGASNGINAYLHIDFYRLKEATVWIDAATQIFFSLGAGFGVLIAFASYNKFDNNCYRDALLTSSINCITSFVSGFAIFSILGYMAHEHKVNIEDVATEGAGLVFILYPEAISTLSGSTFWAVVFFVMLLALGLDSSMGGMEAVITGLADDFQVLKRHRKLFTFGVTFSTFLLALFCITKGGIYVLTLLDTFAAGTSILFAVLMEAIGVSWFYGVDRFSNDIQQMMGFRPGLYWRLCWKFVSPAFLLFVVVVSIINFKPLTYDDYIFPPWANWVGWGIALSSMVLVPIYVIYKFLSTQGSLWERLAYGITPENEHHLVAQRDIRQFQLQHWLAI

[4] = target: T1, Sodium-dependent dopamine transporter; assay: Displacement of [3H]WIN-35428 from human cloned DAT expressed in HEK293 cells; format: cell-based; details: in the assay text read “[3H]GBR12935” for “[3H]WIN-35428”; method in brief: as §1

Sodium-dependent serotonin transporter, sequence (P31645 whole entry): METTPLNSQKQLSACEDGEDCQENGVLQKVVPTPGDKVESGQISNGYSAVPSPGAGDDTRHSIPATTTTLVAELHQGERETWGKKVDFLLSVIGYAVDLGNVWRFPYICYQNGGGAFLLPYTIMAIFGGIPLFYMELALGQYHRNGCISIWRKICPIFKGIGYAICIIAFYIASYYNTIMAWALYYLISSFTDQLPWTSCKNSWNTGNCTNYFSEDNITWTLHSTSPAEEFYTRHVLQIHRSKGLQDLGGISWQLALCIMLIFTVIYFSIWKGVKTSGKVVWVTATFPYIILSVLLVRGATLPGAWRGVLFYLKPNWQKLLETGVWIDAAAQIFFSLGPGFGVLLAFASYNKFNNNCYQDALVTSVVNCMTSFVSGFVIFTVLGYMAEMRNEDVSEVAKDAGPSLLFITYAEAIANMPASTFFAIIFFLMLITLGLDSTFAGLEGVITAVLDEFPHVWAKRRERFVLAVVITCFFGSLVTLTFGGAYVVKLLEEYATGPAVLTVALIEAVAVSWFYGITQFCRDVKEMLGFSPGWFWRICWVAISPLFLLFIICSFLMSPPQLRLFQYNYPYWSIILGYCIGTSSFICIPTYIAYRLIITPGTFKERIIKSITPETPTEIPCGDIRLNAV

| Ki [1] [nM] | Ki [2] [nM] | Ki [3] [nM] | Ki [4] [nM] | SMILES |
| --- | --- | --- | --- | --- |
| 0.171 | – | – | – | CN(C)Cc1ccccc1Oc1ccc(I)cc1N |
| 8 | 503 | 1240 | – | Cc1ccc(Oc2ccc(F)cc2CN(C)C)c(N)c1 |
| 519 | – | 8850 | 726 | Cc1ccc(Oc2cc(OCCF)ccc2CN(C)C)c(N)c1 |
| 445 | – | > 500 | > 1000 | Cc1ccc(Oc2cc(OCCCF)ccc2CN(C)C)c(N)c1 |
| 7 | – | 632 | 6980 | Cc1ccc(Oc2ccc(OCCCF)cc2CN(C)C)c(N)c1 |
| 12 | 3600 | 406 | – | Cc1ccc(Oc2ccc(OCCCCF)cc2CN(C)C)c(N)c1 |
| 401 | – | 667 | 4190 | Cc1ccc(Oc2ccc(OCCF)cc2CN(C)C)c(N)c1 |
| 13 | – | 1200 | 1220 | Cc1ccc(Sc2cc(F)ccc2CN(C)C)c(N)c1 |
| 7 | – | 503 | 960 | Cc1ccc(Oc2cc(F)ccc2CN(C)C)c(N)c1 |
